Data on 36 molecules can be found in ChEMBL document CHEMBL1765083, “Design, synthesis, and biological evaluation of thiazoles targeting flavivirus envelope proteins” (J Med Chem, 2011).

A short description of series [1]: Growth inhibition of BHK15 cells after 36 hrs by XTT assay. The conditions noted are these: hamster. It counts as cell-based, Mesocricetus auratus. The procedure, abridged: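 Uninfected confluent BHK-15 cells (MEM, 10% FBS) overlaid with serial compound dilutions from DMSO stocks, ~36 h at 37 °C, 5% CO2. Medium replaced, XTT substrate added, 2 h at 37 °C, then OD450 read. GI50 calculated relative to cells given 1% DMSO.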
On the technique in general: Tetrazolium dyes change colour on reduction, which living cells bring about.

Series [2] concerns Yellow fever virus. Briefly: Antiviral activity against Yellow fever virus 17D expressing IRES-luciferase gene infected in BHK cells assessed as inhibition of viral production after 36 hrs by luciferase reporter assay relative to control. It counts as functional. The procedure, abridged: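 Controls: uninfected, infected, and DMSO-treated infected cells. After ~36 h at 37 °C, 5% CO2, cells lysed and firefly luciferase luminescence read. IC50 from nonlinear regression versus DMSO-treated infected cells.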
Background: A reporter such as luciferase makes a cellular process visible.

The subject of series [3] is Yellow fever virus. Briefly: Antiviral activity against Yellow fever virus 17D expressing IRES-luciferase gene infected in BHK cells assessed as inhibition of viral production at 50 uM after 36 hrs by luciferase reporter assay. It counts as functional, cell-based.
Series [4] in a line: Therapeutic index, ratio of GI50 for BHK15 cells to EC50 for Yellow fever virus 17D. The class given is cell-based. The conditions noted are these: hamster, read-out: TI.
A short description of series [5]: Half life in rat plasma. It counts as ADME. The procedure, abridged: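 Reconstituted lyophilized rat plasma warmed 15 min at 37 °C, diluted with 0.01 M saline to 80% plasma, then warmed 5 min more. Compound in DMSO added; mixture kept at 37 °C. Timed aliquots quenched in methanol and centrifuged; supernatants analysed by C18 HPLC (85:15 methanol/water, room temperature). Half-life from regression of concentration versus time.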

In general, GI50 refers to the concentration that inhibits growth by half. Broadly, the EC50 is the concentration at which the effect is half-maximal. Take `CCSC(=O)c1sc(-c2ccc(Cl)cc2)nc1C(Br)Br`: the GI50 at 36 h in series [1] was 81.4 µM. For the same molecule, the “inhibition (INH)” value in series [2] was found to be 99.7%. The EC50 in series [3] was found to be 1600 nM.

As for `O=C(N[C@@H]1OC(CO)C(O)[C@H](O)[C@H]1O)c1sc(-c2ccc(Cl)cc2)nc1C(Br)Br` (single isomer, unassigned), in series [2], the “inhibition (INH)” value turned out to be 43.4%.

`CC(C)OC(=O)c1sc(-c2ccc(Cl)cc2)nc1C(Br)Br` displayed a GI50 at 36 h in series [1] of 372 µM. Further, the “inhibition (INH)” value in series [2] is 84.4%. Also, the EC50 in series [3] worked out at 19900 nM.

As a reminder, the half-life is the time in which the quantity being followed falls by half. Low readings indicate fast loss, high ones slow loss. `CSC(=O)c1sc(-c2ccc(Cl)cc2)nc1C(Br)Br` showed a GI50 at 36 h in series [1] of 369 µM. Besides, in series [4], the selectivity ratio was 256. The molecule further gave a half-life in series [5] of 1480 min. Further, the “inhibition (INH)” value in series [2] is recorded as 99.6%. Besides, in series [3], the EC50 stood at 1400 nM.

For `CN(C)C(=O)c1sc(-c2ccc(Cl)cc2)nc1C(Br)Br`, the GI50 at 36 h in series [1] turned out to be 163 µM. In series [2], the “inhibition (INH)” value was found to be 93.2%. In addition, the EC50 in series [3] was 20000 nM.

The molecule `Cc1noc(-c2sc(-c3ccc(Cl)cc3)nc2C=O)n1` had a GI50 at 36 h in series [1] of 163 µM. Besides, in series [2], the “inhibition (INH)” value is given as 99.6%. Moreover, in series [3], the EC50 amounted to 26500 nM.

In turn, `CN(C)/C=C/C(=O)c1sc(-c2ccc(Cl)cc2)nc1C(Br)Br` showed a GI50 at 36 h in series [1] of 38.2 µM. Moreover, the “inhibition (INH)” value in series [2] is reported as 99.8%. Further, the EC50 in series [3] was determined as 11400 nM.

With `COC(=O)c1sc(-c2ccc(Cl)cc2)nc1C(C)(C)C`, the “inhibition (INH)” value in series [2] was determined as 20.9%.

The molecule `CC(=O)c1sc(-c2ccc(Cl)cc2)nc1C(Br)Br` displayed a GI50 at 36 h in series [1] of 83.5 µM. Moreover, the “inhibition (INH)” value in series [2] is 99.9%. Further, the EC50 in series [3] is 1300 nM.

Turning to `COC(=O)c1sc(-c2ccc(Cl)cc2)nc1C(Cl)Cl`, the GI50 at 36 h in series [1] amounted to 34.1 µM. The “inhibition (INH)” value in series [2] was 99.9%. Further, the EC50 in series [3] was 52800 nM.

As for `CCOC(=O)c1sc(-c2ccc(Cl)cc2)nc1C(Br)Br`, the GI50 at 36 h in series [1] stood at 94.6 µM. Further, the “inhibition (INH)” value in series [2] was determined as 98.1%. Further, the EC50 in series [3] amounted to 8700 nM.

On to `CNC(=O)c1sc(-c2ccc(Cl)cc2)nc1C=O`, for which the “inhibition (INH)” value in series [2] is recorded as 37.5%.

In turn, `C=CCNC(=O)c1sc(-c2ccc(Cl)cc2)nc1C(Br)Br` yielded a GI50 at 36 h in series [1] of 40.8 µM. The “inhibition (INH)” value in series [2] is reported as 99.9%. The EC50 in series [3] was found to be 1600 nM.

The molecule `COC(=O)c1nc(-c2ccc(Cl)cc2)sc1C(=O)N(C)C` gave a GI50 at 36 h in series [1] of 99.7 µM. Besides, the “inhibition (INH)” value in series [2] was found to be 74%. Besides, the EC50 in series [3] worked out at 51000 nM.

For the molecule `COC(=O)c1sc(-c2ccc(Cl)cc2)nc1C(C)C`, in series [1], the GI50 at 36 h was 49.6 µM. Also, the “inhibition (INH)” value in series [2] is on record as 14.7%. The concentration giving a half-maximal response (EC50) in series [3] came to 58700 nM.

Turning to `COCc1nc(-c2ccc(Cl)cc2)sc1C(=O)OC`, the 50% growth inhibitory concentration (GI50) at 36 h in series [1] turned out to be 388 µM. For the same molecule, the “inhibition (INH)” value in series [2] is given as 38.1%. Also, the EC50 in series [3] is 158000 nM.

For `CNC(=O)c1sc(-c2ccc(Cl)cc2)nc1COC`, in series [1], the GI50 at 36 h was 50.8 µM. For the same molecule, the “inhibition (INH)” value in series [2] is on record as 99.7%. In addition, the concentration for a half-maximal effect (EC50) in series [3] stood at 2900 nM.

As to `COC(=O)c1sc(-c2ccc(Cl)cc2)nc1C=O`, in series [1], it took 36.4 µM to inhibit growth by half (GI50 at 36 h). In addition, the “inhibition (INH)” value in series [2] is 99.9%. Moreover, the EC50 in series [3] was 42800 nM.

`COC(=O)c1nc(-c2ccc(Cl)cc2)sc1C(=O)OC`: the “inhibition (INH)” value in series [2] is 30.1%.

In series [1], `O=C(NCCO)c1sc(-c2ccc(Cl)cc2)nc1C(Br)Br` yielded a GI50 at 36 h of 40.8 µM. In addition, the “inhibition (INH)” value in series [2] is on record as 99.8%. In addition, the concentration giving a half-maximal response (EC50) in series [3] stood at 2900 nM.

With `CCc1nc(-c2ccc(Cl)cc2)sc1C(=O)OC`, the “inhibition (INH)” value in series [2] is on record as -56.7%.

The molecule `CNC(=O)c1sc(-c2ccc(Cl)cc2)nc1C(Br)Br` yielded a GI50 at 36 h in series [1] of 74.6 µM. In addition, the “inhibition (INH)” value in series [2] is 99.7%. For the same molecule, the EC50 in series [3] was 1800 nM.

In the case of `C#CCNC(=O)c1sc(-c2ccc(Cl)cc2)nc1C(Br)Br`, the GI50 at 36 h in series [1] was determined as 23.9 µM. For the same molecule, the “inhibition (INH)” value in series [2] amounted to 99.7%. In series [3], the 50% effective concentration (EC50) was 1700 nM.

As to `CCN(CC)C(=O)c1sc(-c2ccc(Cl)cc2)nc1C(Br)Br`, the 50% growth inhibitory concentration (GI50) at 36 h in series [1] was 63.5 µM. For the same molecule, the “inhibition (INH)” value in series [2] was 99.8%. For the same molecule, the concentration for a half-maximal effect (EC50) in series [3] is 13700 nM.

With `COCc1nc(-c2ccc(Cl)cc2)sc1C(=O)N(C)C`, the “inhibition (INH)” value in series [2] was 11.3%.

In series [1], `NC(=O)c1sc(-c2ccc(Cl)cc2)nc1C(Br)Br` registered a GI50 at 36 h of 99.7 µM. Besides, in series [2], the “inhibition (INH)” value worked out at 99.8%. Besides, the EC50 in series [3] was 1700 nM.

`COC(=O)c1sc(-c2ccc(Cl)cc2)nc1CS(C)(=O)=O`: the “inhibition (INH)” value in series [2] is -74.7%.

For `COC(=O)c1sc(-c2ccc(Cl)cc2)nc1C#N`, the “inhibition (INH)” value in series [2] was found to be 7.8%.

For `COC(=O)c1nc(-c2ccc(Cl)cc2)sc1-c1nc(C)no1`, the “inhibition (INH)” value in series [2] worked out at 1.5%.

Regarding `CCOC(=O)c1sc(-c2ccc(Cl)cc2)nc1-c1ccco1`, the GI50 at 36 h in series [1] worked out at 465 µM. In addition, in series [2], the “inhibition (INH)” value came out at 50.3%. Moreover, in series [3], the EC50 worked out at 311000 nM.

In turn, `COC(=O)c1sc(-c2ccc(Cl)cc2)nc1C(Br)Br` gave a GI50 at 36 h in series [1] of 222 µM. Also, the selectivity ratio in series [4] came to 79. The molecule further had a half-life in series [5] of 84.9 min. For the same molecule, the “inhibition (INH)” value in series [2] was 99.6%. In addition, the concentration giving a half-maximal response (EC50) in series [3] came to 2800 nM.

`O=C(NC[C@@H](O)CO)c1sc(-c2ccc(Cl)cc2)nc1C(Br)Br` gave a GI50 at 36 h in series [1] of 158 µM. For the same molecule, the “inhibition (INH)” value in series [2] turned out to be 99.9%. The EC50 in series [3] was 1100 nM.

For the molecule `COC(=O)c1sc(-c2ccc(Cl)cc2)nc1CBr`, the GI50 at 36 h in series [1] worked out at 74.6 µM. In addition, the “inhibition (INH)” value in series [2] stood at 99.9%. In series [3], the EC50 is 1600 nM.

`CONC(=O)c1sc(-c2ccc(Cl)cc2)nc1C(Br)Br` showed a GI50 at 36 h in series [1] of 81.4 µM. For the same molecule, the “inhibition (INH)” value in series [2] was 93.6%. The EC50 in series [3] was determined as 1700 nM.

On to `CN(C)C(=O)c1sc(-c2ccc(Cl)cc2)nc1C=O`, for which, in series [2], the “inhibition (INH)” value stood at 5.5%.

Consider `CCNC(=O)c1sc(-c2ccc(Cl)cc2)nc1C(Br)Br`, for which the GI50 at 36 h in series [1] stood at 33.3 µM. Further, in series [2], the “inhibition (INH)” value amounted to 99.9%. Also, in series [3], the EC50 was 2700 nM.
